The text below walks through data of ChEMBL document CHEMBL1126149, “Centrally acting alpha 1-adrenoceptor agonists based on hexahydronaphth[2,3-b]-1,4-oxazines and octahydrobenzo[g]quinolines” (1992).

Bounds are passed on as bounds.

Experiment [1] has as its target T1, Adrenergic receptor alpha-1 (Homo sapiens) (UniProt P35348+P25100+P35368). Briefly: alpha-1-adrenergic activity by measuring their potency in rabbit ear artery based on noradrenaline. It is filed as functional, tissue-based. The following applies: Oryctolagus cuniculus, target entry is the homologue from another species. In short, it runs like this: (§1)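 Isolated rabbit ear artery segment, circular smooth muscle tension measured isometrically; cocaine blocks neuronal uptake, rauwolscine blocks α2-receptors. Cumulative noradrenaline curve (10^-10–10^-5 M) sets the maximum, then after washout a cumulative curve for the test drug. pD2 = −log molar concentration giving 50% of NA maximum; efficacy = drug maximum relative to NA. n = 3-5.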

The species named for experiment [2] is Rattus norvegicus. Briefly: alpha-1/alpha-2-agonistic activity by measuring their potency in pithed rat based on noradrenaline. The format is functional. In short, it runs like this: (§2)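 Pithed rats with jugular vein catheter for iv dosing and carotid catheter for arterial pressure, about 15 min equilibration. Single increasing iv doses are given and the rise in diastolic pressure is read to build a dose-response curve. pD2 is taken from that curve; efficacy is relative to noradrenaline. n = 3.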

Experiment [3] addresses T1, Adrenergic receptor alpha-1 (Homo sapiens). Briefly: Alpha-1-adrenergic activity as efficacy in rabbit ear artery relative to noradrenaline. The following applies: Oryctolagus cuniculus, target entry is the homologue from another species. The format is functional, tissue-based. The method in brief: as §1
The target is the same in experiment [4]. The note with it: Oryctolagus cuniculus; Artery.
The target is the same in experiment [5]. The note with it: Oryctolagus cuniculus; Artery. This is another data set of the same source.
The species entered for experiment [6] is Rattus norvegicus. Put plainly: Alpha-1/Alpha-2-agonistic activity by measuring their potency in pithed rat based on noradrenaline. The format is functional. The method in brief:
as §2

The species entered for experiment [7] is Rattus norvegicus. Briefly: Change in blood pressure was reported in pithed rat. The format is functional. In short, it runs like this:
as §2

The species named for experiment [8] is Rattus norvegicus. Put plainly: Alpha-1/Alpha-2-agonistic activity by measuring their efficacy in pithed rat based on noradrenaline. It is filed as functional. The method in brief:
as §2

The species named for experiment [9] is Rattus norvegicus. Briefly: alpha-1/alpha-2-agonistic activity by measuring their efficacy in pithed rat based on noradrenaline. It is filed as functional. The method in brief: as §2
Experiment [10] has as its target T1, Adrenergic receptor alpha-1 (Homo sapiens). Briefly: Alpha-1-adrenergic activity as potency in rabbit ear artery compared to noradrenaline. The following applies: Oryctolagus cuniculus, target entry is the homologue from another species. It is filed as functional, tissue-based. The method in brief:
as §1

For experiment [11], the species on record is Rattus norvegicus. Put plainly: Alpha-1/alpha-2-agonistic activity by measuring their efficacy in pithed rat based on noradrenaline. The format is functional. In short, it runs like this:
as §2

For experiment [12], the species on record is Rattus norvegicus. Put plainly: Alpha-1/alpha-2-agonistic activity by measuring their potency in pithed rat based on noradrenaline. The format is functional. In short, it runs like this:
as §2

In experiment [13] the target is T1, Adrenergic receptor alpha-1 (Homo sapiens). Briefly: alpha-1-adrenergic activity by measuring their efficacy in rabbit ear artery based on noradrenaline. It is filed as functional, tissue-based. The note with it: Oryctolagus cuniculus, target entry is the homologue from another species. The method in brief:
as §1

For the compound `COc1ccc(SC)c2c1CC1C(C2)OC(C)CN1C` (centres undefined), the figures for the pD2 in [1] and in experiment [2] were 5.83 and <4, respectively. The compound further had an E in experiment [3] of 67.

`NC[C@H](O)c1ccc(O)c(O)c1` gave an E in experiment [4] of 100. This compound also returned a PD2 in [5] of 7.7.

Compound `COc1ccc(SC)c2c1CC1C(CCCN1C)C2` (stereo in doubt; trans) yielded a pD2 in experiment [6] of 6.92. For the same compound, the “Increase in blood pressure (P/R)” value in experiment [7] is listed as -79%. The same compound displayed an E in [8] of 72.

With `COc1ccc(SC)c2c1C[C@H]1[C@@H](C2)OCCN1C` (stereo in doubt; 14) [listing 1 of 2 here], in experiment [7], the “Increase in blood pressure (P/R)” value is on record as -79%. In experiment [9], the E came out at 76. The compound also registered a pD2 in experiment [2] of 6.74.

`CCSc1ccc(OC)c2c1CC1CCCN(C)C1C2` (stereo in doubt; 31) [listing 1 of 2 here]: the pD2 in experiment [10] amounted to 6.46. The compound also returned an E in experiment [3] of 97.

In the case of `COc1ccc(SC)c2c1CC1C(CCCN1C)C2` (stereo in doubt; cis) [listing 1 of 2 here], in experiment [10], the pD2 is < 4.

In experiment [10], `COc1ccc(SC)c2c1C[C@H]1[C@@H](C2)OCCN1C` (stereo in doubt; 15) [listing 1 of 2 here] gave a pD2 of 5.4. In [3], the E amounted to 100.

`CCN1CCOC2Cc3c(SC)ccc(OC)c3CC21` (centres undefined): the results for the pD2 in [10] and in experiment [6] were 7.42 and 6.84, respectively. Besides, the “Increase in blood pressure (P/R)” value in [7] is -84%. The E in experiment [8] came out at 79; in [3] it was 98.

In the case of `CCSc1ccc(OC)c2c1CC1OCCN(C)C1C2` (centres undefined), the pD2 in experiment [1] is 8.2; in experiment [2] it was 6.48. The “Increase in blood pressure (P/R)” value in [7] is listed as -80%. The E stood at 86 in experiment [11] and 95 in experiment [3].

Regarding `CCN1CC(C)OC2Cc3c(SC)ccc(OC)c3CC21` (centres undefined), the pD2 in experiment [10] is 6.47; in [6], 6.45. Further, the “Increase in blood pressure (P/R)” value in experiment [7] is given as -34%. Further, the E stood at 29 in [8] and 93 in [3].

Turning to `COc1ccc(Cl)c2c1CC1C(C2)OCCN1C` (centres undefined), the results for the pD2 in [10] and in [12] were 5.97 and 5.89, respectively. Further, the “Increase in blood pressure (P/R)” value in experiment [7] is on record as -5%. Moreover, the E in experiment [8] was determined as 40; in [3], 89.

On to `COc1ccc([N+](=O)[O-])c2c1CC1C(C2)OCCN1C` (centres undefined), for which the figures for the pD2 in [1] and in experiment [2] were 5.45 and 6, respectively. In [7], the “Increase in blood pressure (P/R)” value is recorded as -22%. In addition, the E was found to be 17 in experiment [11] and 85 in experiment [3].

`COc1ccc(SC)c2c1C[C@@H](N)CC2`: the pD2 came out at 7.48 in experiment [10] and 7.92 in experiment [6]. Moreover, in [7], the “Increase in blood pressure (P/R)” value is -94%. Besides, the results for the E in experiment [8] and in experiment [3] were 73 and 98, respectively.

The compound `COc1ccc(SC)c2c1CC1C(CCCN1C)C2` (stereo in doubt; 33) [listing 1 of 2 here] returned a pD2 in [6] of 7.36. The “Increase in blood pressure (P/R)” value in experiment [7] is reported as -87%. Moreover, in experiment [8], the E stood at 85.

For `CCCN1CCOC2Cc3c(SC)ccc(OC)c3CC21` (centres undefined), the pD2 was found to be 6.78 in experiment [10] and 6.18 in experiment [6]. Moreover, the “Increase in blood pressure (P/R)” value in experiment [7] is -76%. Besides, the E was determined as 38 in [8] and 98 in experiment [3].

In the case of `COc1ccc(SC)c2c1CC1C(CCCN1C)C2` (stereo in doubt; cis) [listing 2 of 2 here], the pD2 in experiment [6] is on record as <4.

`COc1ccc(SC)c2c1C[C@H]1[C@@H](C2)OCCN1C` (stereo in doubt; 15) [listing 2 of 2 here] gave a pD2 in [6] of 6.19. Further, the “Increase in blood pressure (P/R)” value in [7] was -40%. The same compound gave an E in [8] of 23.

In the case of `COc1ccc(SC)c2c1CC1C(CCCN1C)C2` (stereo in doubt; 33) [listing 2 of 2 here], in experiment [10], the pD2 stood at 8.4. Moreover, the E in experiment [3] worked out at 109.

The compound `CCSc1ccc(OC)c2c1CC1CCCN(C)C1C2` (stereo in doubt) [listing 1 of 2 here] registered a pD2 in experiment [6] of 6.12. Further, the “Increase in blood pressure (P/R)” value in experiment [7] is listed as -25%. This compound also gave an E in experiment [8] of 18.

The compound `COc1ccc(SC)c2c1C[C@H]1[C@@H](C2)OCCN1C` (stereo in doubt; 14) [listing 2 of 2 here] showed a pD2 in [1] of 7.5. In experiment [13], the E came out at 110.

`CCSc1ccc(OC)c2c1CC1CCCN(C)C1C2` (stereo in doubt; 31) [listing 2 of 2 here] registered a pD2 in [6] of 6.68. In addition, in experiment [7], the “Increase in blood pressure (P/R)” value was -93%. In addition, the E in [8] is on record as 80.

`CCSc1ccc(OC)c2c1CC1CCCN(C)C1C2` (stereo in doubt) [listing 2 of 2 here]: the pD2 in experiment [10] was < 4.

For the compound `CCC1CN(C)C2Cc3c(OC)ccc(SC)c3CC2O1` (centres undefined), the figures for the pD2 in experiment [10] and in experiment [6] were 5.35 and 6.1, respectively. Besides, the “Increase in blood pressure (P/R)” value in [7] was determined as 0%. In addition, the results for the E in experiment [8] and in experiment [3] were 20 and 42, respectively.
